# System: Fibroblast
# Test: Multiplex assay against human fibroblast
# Type: toxicity, cell-based
# Outline: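 Live cells were stained at seeding with Hoechst33342, BioTracker Green Microtubule Cytoskeleton Dye, MitoTracker Red and Annexin V Alexa Fluor 680, then imaged on a CQ1 microscope at 37°C and 5% CO2 after compound addition. CellPathfinder machine-learning gating split cells into Hoechst high-intensity objects or normal cells. Normal cells were split into healthy, pyknosed or fragmented nuclei, and pyknosed cells into mitotic or apoptotic. Tubulin, mitochondrial-mass and membrane-permeability phenotypes are per cents of healthy-nucleus cells.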
# [1] = 12 h, 1 µM, compound concentration 1 uM, replicate 1
# [2] = 12 h, 1 µM, compound concentration 1 uM, replicate 2
# [3] = 12 h, 10 µM, compound concentration 10 uM, replicate 1
# [4] = 12 h, 10 µM, compound concentration 10 uM, replicate 2
# [5] = 24 h, 1 µM, compound concentration 1 uM, replicate 1
# [6] = 24 h, 1 µM, compound concentration 1 uM, replicate 2
# [7] = 24 h, 10 µM, compound concentration 10 uM, replicate 1
# [8] = 24 h, 10 µM, compound concentration 10 uM, replicate 2
# [9] = 48 h, 1 µM, compound concentration 1 uM, replicate 1
# [10] = 48 h, 1 µM, compound concentration 1 uM, replicate 2
# [11] = 48 h, 10 µM, compound concentration 10 uM, replicate 1
# [12] = 48 h, 10 µM, compound concentration 10 uM, replicate 2
smiles,measurement,setting,value
CN1CCN(c2cc(-c3ccccc3)nc(N)n2)CC1,Population Apoptotic (%),[1],47%
same,Population Fragmented Nuclei (%),[1],15%
same,Population Healthy Nuclei (%),[1],68%
same,Population Hoechst High Intensity Objects (%),[1],2%
same,Population Membrane Permeable-Phenotype (%),[1],1%
same,Population Mitochondria Different-Phenotype (%),[1],10%
same,Population Mitotic Cells (%),[1],52%
same,Population Normal (%),[1],97%
same,Population Pyknosed Nuclei (%),[1],15%
same,Population Tubulin-Different-Phenotype (%),[1],25%
same,Total Cell Count,[1],135
same,Population Apoptotic (%),[2],37%
same,Population Fragmented Nuclei (%),[2],28%
same,Population Healthy Nuclei (%),[2],45%
same,Population Hoechst High Intensity Objects (%),[2],5%
same,Population Membrane Permeable-Phenotype (%),[2],11%
same,Population Mitochondria Different-Phenotype (%),[2],11%
same,Population Mitotic Cells (%),[2],62%
same,Population Normal (%),[2],94%
same,Population Pyknosed Nuclei (%),[2],26%
same,Population Tubulin-Different-Phenotype (%),[2],66%
same,Total Cell Count,[2],97
same,Population Apoptotic (%),[3],48%
same,Population Fragmented Nuclei (%),[3],16%
same,Population Healthy Nuclei (%),[3],67%
same,Population Hoechst High Intensity Objects (%),[3],2%
same,Population Membrane Permeable-Phenotype (%),[3],0%
same,Population Mitochondria Different-Phenotype (%),[3],6%
same,Population Mitotic Cells (%),[3],51%
same,Population Normal (%),[3],97%
same,Population Pyknosed Nuclei (%),[3],15%
same,Population Tubulin-Different-Phenotype (%),[3],44%
same,Total Cell Count,[3],216
same,Population Apoptotic (%),[4],36%
same,Population Fragmented Nuclei (%),[4],40%
same,Population Healthy Nuclei (%),[4],36%
same,Population Hoechst High Intensity Objects (%),[4],7%
same,Population Membrane Permeable-Phenotype (%),[4],10%
same,Population Mitochondria Different-Phenotype (%),[4],12%
same,Population Mitotic Cells (%),[4],64%
same,Population Normal (%),[4],92%
same,Population Pyknosed Nuclei (%),[4],22%
same,Population Tubulin-Different-Phenotype (%),[4],67%
same,Total Cell Count,[4],118
same,Population Apoptotic (%),[5],75%
same,Population Fragmented Nuclei (%),[5],17%
same,Population Healthy Nuclei (%),[5],65%
same,Population Hoechst High Intensity Objects (%),[5],2%
same,Population Membrane Permeable-Phenotype (%),[5],1%
same,Population Mitochondria Different-Phenotype (%),[5],3%
same,Population Mitotic Cells (%),[5],25%
same,Population Normal (%),[5],97%
same,Population Pyknosed Nuclei (%),[5],16%
same,Population Tubulin-Different-Phenotype (%),[5],19%
same,Total Cell Count,[5],145
same,Population Apoptotic (%),[6],47%
same,Population Fragmented Nuclei (%),[6],36%
same,Population Healthy Nuclei (%),[6],44%
same,Population Membrane Permeable-Phenotype (%),[6],8%
same,Population Mitochondria Different-Phenotype (%),[6],8%
same,Population Mitotic Cells (%),[6],52%
same,Population Pyknosed Nuclei (%),[6],18%
same,Population Tubulin-Different-Phenotype (%),[6],50%
same,Total Cell Count,[6],106
same,Population Apoptotic (%),[7],41%
same,Population Fragmented Nuclei (%),[7],12%
same,Population Healthy Nuclei (%),[7],70%
same,Population Hoechst High Intensity Objects (%),[7],2%
same,Population Membrane Permeable-Phenotype (%),[7],1%
same,Population Mitochondria Different-Phenotype (%),[7],6%
same,Population Mitotic Cells (%),[7],58%
same,Population Normal (%),[7],97%
same,Population Pyknosed Nuclei (%),[7],17%
same,Population Tubulin-Different-Phenotype (%),[7],41%
same,Total Cell Count,[7],213
same,Population Apoptotic (%),[8],29%
same,Population Fragmented Nuclei (%),[8],33%
same,Population Healthy Nuclei (%),[8],43%
same,Population Membrane Permeable-Phenotype (%),[8],4%
same,Population Mitotic Cells (%),[8],70%
same,Population Pyknosed Nuclei (%),[8],23%
same,Population Tubulin-Different-Phenotype (%),[8],64%
same,Total Cell Count,[8],107
same,Population Apoptotic (%),[9],70%
same,Population Fragmented Nuclei (%),[9],22%
same,Population Healthy Nuclei (%),[9],62%
same,Population Hoechst High Intensity Objects (%),[9],2%
same,Population Membrane Permeable-Phenotype (%),[9],0%
same,Population Mitochondria Different-Phenotype (%),[9],2%
same,Population Mitotic Cells (%),[9],30%
same,Population Normal (%),[9],97%
same,Population Pyknosed Nuclei (%),[9],15%
same,Population Tubulin-Different-Phenotype (%),[9],20%
same,Total Cell Count,[9],137
same,Population Apoptotic (%),[10],50%
same,Population Fragmented Nuclei (%),[10],36%
same,Population Healthy Nuclei (%),[10],49%
same,Population Hoechst High Intensity Objects (%),[10],3%
same,Population Membrane Permeable-Phenotype (%),[10],2%
same,Population Mitochondria Different-Phenotype (%),[10],6%
same,Population Mitotic Cells (%),[10],50%
same,Population Normal (%),[10],96%
same,Population Pyknosed Nuclei (%),[10],14%
same,Population Tubulin-Different-Phenotype (%),[10],54%
same,Total Cell Count,[10],101
same,Population Apoptotic (%),[11],40%
same,Population Fragmented Nuclei (%),[11],26%
same,Population Healthy Nuclei (%),[11],58%
same,Population Hoechst High Intensity Objects (%),[11],3%
same,Population Membrane Permeable-Phenotype (%),[11],0%
same,Population Mitochondria Different-Phenotype (%),[11],0%
same,Population Mitotic Cells (%),[11],59%
same,Population Normal (%),[11],96%
same,Population Pyknosed Nuclei (%),[11],14%
same,Population Tubulin-Different-Phenotype (%),[11],31%
same,Total Cell Count,[11],227
same,Population Apoptotic (%),[12],66%
same,Population Fragmented Nuclei (%),[12],50%
same,Population Healthy Nuclei (%),[12],39%
same,Population Membrane Permeable-Phenotype (%),[12],9%
same,Population Mitochondria Different-Phenotype (%),[12],9%
same,Population Mitotic Cells (%),[12],33%
same,Population Pyknosed Nuclei (%),[12],10%
same,Population Tubulin-Different-Phenotype (%),[12],60%
same,Total Cell Count,[12],114

# Source: ChEMBL document CHEMBL5058577, “EUbOPEN Chemogenomics Library 2 (Multiplex)” (2022)
